ChEMBL document CHEMBL1944515 (J Med Chem, 2012)
Activity calls are given as the source filed them. The calls are words filed in the database; no cut-off is given here.

Legend:
HeLa = experiment: Induction of cell cycle arrest in human HeLa cells assessed as decrease in S phase cells at 15 to 250 nM after 24 hrs by flow cytometry; type: functional, cell-based
In short: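 5 × 10^5 exponentially growing HeLa cells were treated with 15–250 nM for 24 h, fixed in ice-cold 70% ethanol, then treated with lysis buffer containing RNase A and 0.1% Triton X-100. PI staining of DNA content, read by flow cytometry. Mean ± SEM of three independent experiments.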

[1] = molecular target: T1, M-phase inducer phosphatase 3 (Homo sapiens) (UniProt P30307); experiment: Induction of cdc25c phosphorylation in human HeLa cells at 50 to 100 nM after 24 hrs by Western blot analysis
T1 sequence (whole entry): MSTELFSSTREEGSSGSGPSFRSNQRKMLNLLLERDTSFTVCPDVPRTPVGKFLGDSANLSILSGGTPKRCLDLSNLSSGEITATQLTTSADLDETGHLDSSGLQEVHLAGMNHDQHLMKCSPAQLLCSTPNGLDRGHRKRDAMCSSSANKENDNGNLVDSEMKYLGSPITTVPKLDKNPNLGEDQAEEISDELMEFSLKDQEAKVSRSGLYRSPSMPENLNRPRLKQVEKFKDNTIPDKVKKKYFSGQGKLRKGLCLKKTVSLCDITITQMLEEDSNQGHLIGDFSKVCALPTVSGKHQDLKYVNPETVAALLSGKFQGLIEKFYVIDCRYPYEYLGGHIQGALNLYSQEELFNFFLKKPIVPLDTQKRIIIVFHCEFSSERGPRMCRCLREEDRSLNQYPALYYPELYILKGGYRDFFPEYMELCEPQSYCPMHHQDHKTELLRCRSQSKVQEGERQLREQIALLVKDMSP

## CCOc1ccc(-c2nnnn2-c2cc(OC)c(OC)c(OC)c2)cc1
HeLa
  Activity: Active
[1]
  induction: Active
